Published values from different studies.
Compare with care: the assays were run in different laboratories.
FGFR3: Fibroblast growth factor receptor 3 (FGFR3, Homo sapiens, UniProt P22607)
FGFR3 G697C: Fibroblast growth factor receptor 3 (FGFR3, Homo sapiens, UniProt P22607, G697C)

`O=C(NCCCN1CCOCC1)c1ccc(Nc2nccc(-c3cc4ccccc4s3)n2)cc1` has a remaining binding of 94% (FGFR3; binding, competition with immobilised ligand; 1 µM).
The remaining binding of `CC1CCCN1c1nccc(-c2cnn3ncccc23)n1` (stereo not drawn) is reported as 100% (FGFR3; binding; 1 µM).
`COc1cnc(Nc2cccc(S(N)(=O)=O)c2)nc1N1CCN(c2ccccc2)C(=O)C1` has a remaining binding of 92% (FGFR3 G697C; binding, competition with immobilised ligand; 1 µM).
`O=C(c1ccc(Nc2nccc(-c3cc4ccccc4s3)n2)cc1)N1CCC(N2CCCC2)CC1` has a remaining binding of 87% (FGFR3; binding, competition with immobilised ligand; 1 µM).
`O=C1NC(c2ccccn2)Sc2ccccc21` (stereo not drawn) gave a remaining binding of 97% (FGFR3; cell-free assay, competition with immobilised ligand; 1 µM).
For `O=C(Nc1c[nH]nc1C(=O)NC1CCNCC1)c1cc(F)cc(F)c1`, the remaining binding was 100% (FGFR3; binding, competition with immobilised ligand; 1 µM).
The remaining binding of `C[C@@H]1CN(c2ccc3ncc(-c4ccc5[nH]nc(C6CC6)c5c4)n3n2)C[C@H](C)O1` is reported as 100% (FGFR3; binding, competition with immobilised ligand; 50 nM).
The remaining binding of `CCN1CCN(Cc2ccc(C(=O)Nc3ccc(C)c(Oc4ccc5c(c4)CC(=O)N5)c3)cc2C(F)(F)F)CC1` is reported as 100% (FGFR3; binding, competition with immobilised ligand; 1 µM).
With `O=C(c1ccc(Nc2ncc(Cl)c(-c3cc4ccccc4s3)n2)cc1)N1CCC(N2CCCC2)CC1` the remaining binding was 38% (FGFR3; binding, competition with immobilised ligand; 1 µM).
The remaining binding of `C=CC(=O)N1CCC(C(=O)NCC(=O)N2CCN(c3nc(-c4cnc(N)nc4C(F)F)nc(N4CCOCC4)n3)CC2)CC1` is reported as 96% (FGFR3; binding, competition with immobilised ligand; 1 µM).
`Cc1cc(-n2nc(Cc3cc(F)cc(C(F)(F)F)c3)nc2C)ccc1C(N)=O` gave a remaining binding of 100% (FGFR3 G697C; cell-free assay, competition with immobilised ligand; 1 µM).
For `O=C(NCC1CCOCC1)c1n[nH]cc1NC(=O)c1c(F)cccc1F`, the remaining binding was 100% (FGFR3; binding, competition with immobilised ligand; 1 µM).
`Cc1cnc(Nc2ccc(C(=O)N3CCC(N4CCCC4)CC3)cc2)nc1-c1cc2ccccc2s1` gave a remaining binding of 23% (FGFR3; binding, competition with immobilised ligand; 1 µM).
`CNC(=O)[C@@H]1CC[C@@H](n2c(-c3ccc4cnccc4c3)nc3ccc(C(=O)NCc4cccc(C(N)=O)c4)cc32)C1` has a remaining binding of 93% (FGFR3 G697C; binding, competition with immobilised ligand; 1 µM).
`COc1ncc2cc3ccccc3nc2c1C#N` has a remaining binding of 100% (FGFR3; cell-free assay, competition with immobilised ligand; 5 µM).
For `CC(C)(C)c1ccc(-c2nc(CBr)nn2-c2cccc(O)c2)cc1`, the remaining binding was 93% (FGFR3; cell-free assay, competition with immobilised ligand; 10 µM).
With `COc1cnc(Nc2cccc(S(N)(=O)=O)c2)nc1N1CCN(c2ccccc2)CC1` the remaining binding was 100% (FGFR3 G697C; binding, competition with immobilised ligand; 1 µM).
`N[C@@H]1CCN(c2nccc(-c3cnn4ncccc34)n2)C1` has a remaining binding of 100% (FGFR3; binding; 1 µM).
`O=C(NCCCN1CCOCC1)c1ccc(Nc2ncc(Cl)c(-c3ccc(Cl)s3)n2)cc1` has a remaining binding of 41% (FGFR3; binding, competition with immobilised ligand; 1 µM).
The remaining binding of `CN(CCCC(F)(F)F)c1nccc(-c2cnn3ncccc23)n1` is reported as 93% (FGFR3; binding; 1 µM).
`Nc1ncc2c(n1)-c1c([nH]c3ccc(C#CC4CC4)cc13)CCCC2` gave a remaining binding of 95% (FGFR3; binding, competition with immobilised ligand; 1 µM).
The remaining binding of `COc1ccc2cc(OCC3(C(=O)O)CN(C(=O)c4ccc(F)cc4)C3)ccc2c1` is reported as 88% (FGFR3 G697C; cell-free assay, competition with immobilised ligand; 1 µM).
`CN(C)c1nccc(-c2cnc3ncccn23)n1` gave a remaining binding of 99% (FGFR3 G697C; binding; 1 µM).
The remaining binding of `C[C@@H](c1ccc(-n2cnc3c(N)ncnc32)cc1)N1CCc2nn(C)c(Cc3ccccc3)c2C1=O` is reported as 80% (FGFR3; binding, competition with immobilised ligand; 0.1 µM).
`COc1ccc2c(c1)O[C@@H](c1ccc(OC)c(OC)c1)C[C@H]2NC(=O)C1(c2ccc3c(c2)OC(F)(F)O3)CC1` gave a remaining binding of 89% (FGFR3; cell-free assay, competition with immobilised ligand; 1 µM).
`c1cncc(-c2cccc(Nc3nccc(NC4CCCCC4)n3)c2)c1` gave a remaining binding of 60% (FGFR3; binding, competition with immobilised ligand; 10 µM).
With `CN(c1nccc(-c2cnn3ncccc23)n1)C1CC1` the remaining binding was 98% (FGFR3; binding; 1 µM).
The remaining binding of `COCCOc1nc(-c2ccc(Cl)nc2)nc2c1CN(C(=O)c1ncn3ccccc13)CC2` is reported as 100% (FGFR3 G697C; cell-free assay, competition with immobilised ligand; 0.1 µM).
With `C[C@@H]1CCN(c2nccc(-c3cnn4ncccc34)n2)C1` the remaining binding was 90% (FGFR3; binding; 1 µM).
With `CC(=O)N1CCC(c2ccc(C(=O)NC(=N)N)cc2C(F)(F)F)CC1` the remaining binding was 98% (FGFR3 G697C; cell-free assay, competition with immobilised ligand; 1 µM).
`c1cnn2ncc(-c3ccnc(N4CCC45COC5)n3)c2c1` gave a remaining binding of 86% (FGFR3 G697C; binding; 1 µM).
`CCCCN(CCCC)C(=O)CN1C[C@@H](c2cc(OC)c3c(c2)OCO3)[C@H](C(=O)O)[C@H]1CC(C)(C)CCC` gave a remaining binding of 88.5% (FGFR3; cell-free assay, competition with immobilised ligand; 1 µM).
The remaining binding of `CN1CCN(c2ccc(Nc3nccc(-c4ccccc4)n3)cc2C(F)(F)F)CC1` is reported as 86% (FGFR3 G697C; binding; 10 µM).
`O=C(c1ccc(Nc2ncc(Cl)c(-c3ccc(Cl)s3)n2)cc1)N1CCC(N2CCCC2)CC1` has a remaining binding of 19% (FGFR3; binding, competition with immobilised ligand; 1 µM).
With `COc1ccnn2ncc(-c3ccnc(N(C)C)n3)c12` the remaining binding was 95% (FGFR3; binding; 1 µM).
For `O=C(NCc1ncc(C(F)(F)F)cc1Cl)c1ccc2c(c1)C1(CCS(=O)(=O)CC1)[C@H](C1CC1)N2S(=O)(=O)c1ccc(F)cc1`, the remaining binding was 100% (FGFR3 G697C; cell-free assay, competition with immobilised ligand; 1 µM).
